Data set [1] in a line: Plasma and urine pharmacokinetics, part I SAD study. It is filed as in vivo, human. As to conditions: for CL/F / Fe0‐72h (fraction excreted in urine): geometric mean (geometric CV%). A digest of the protocol:
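Healthy adults randomized 6:2 to oral test compound or placebo (n = 8/cohort), fasted ≥10 h, no food ≥4 h postdose. Solution given as 150 mL in diluted Ora-Sweet plus 90 mL water rinse. Plasma sampled predose to 72 h. UHPLC-MS/MS with deuterated internal standard; plasma 2.5–1000 μg/L (LLOQ 2.5), urine 2–800 μg/L (LLOQ 2.0). Noncompartmental analysis; power-model ln-regression of Cmax/AUC on dose, slope with 90% CI.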

Data set [2] in a line: Solubility in water. It is filed as physicochemical.
Data set [3] deals with monkeys. The data set can be described thus: Multiple-dose toxicity study up to 28 days in monkeys. Format: in vivo.

In brackets after ≈: the same amount, converted by molar mass.

As usually defined, the half-life is the time needed for the level to fall by half in the phase considered. A higher half-life goes with slow decline. For orientation: solubility means how much of the substance goes into solution per volume. With `O[C@H]1CCCN[C@@H]1CCCn1cnc2c(Cl)c(Cl)ccc21` [Bersiporocin], the CL/F is recorded as 156.48 (58.10) L/h in data set [1] (SAD single 100 mg capsule); 340.72 (48.72) L/h in data set [1] (SAD single 100 mg solution); 196.59 (47.06) L/h in data set [1] (SAD single 300 mg capsule); 213.75 (53.27) L/h in data set [1] (SAD single 500 mg tablet); 312.07 (222.08) L/h in data set [1] (SAD single 600 mg capsule). The “Fe0‐72h (fraction excreted in urine)” value is reported as 10.01 (45.08) % in data set [1] (SAD single 100 mg capsule); 7.59 (32.47) % in data set [1] (SAD single 100 mg solution); 7.42 (43.31) % in data set [1] (SAD single 300 mg capsule); 42.18 (180.78) % in data set [1] (SAD single 500 mg tablet); 3.09 (341.55) % in data set [1] (SAD single 600 mg capsule). The same compound came in with a half-life in data set [1] (human, plasma, oral, t 1/2, range, SAD, enteric coated capsule) of 6.91 to 9.9 h. The “dose dependence of plasma concentration” value in data set [1] (single dose of enteric coated capsule) is on record as “dose‐proportional manner”. For the same compound, the “role of renal elimination” value in data set [1] (urine PK data from SAD or MAD) is “renal elimination was not the major clearance pathway”. For the same compound, the solubility in data set [2] stood at 19.6 mg/mL (≈ 59.6 mM). Further, in data set [3] (calculated from NOAEL in monkeys, safety factor = 10), the “maximum recommended starting dose for a 60 kg adult” value was 154.8 mg. Besides, in data set [3] (monkeys, concluded not to be an adverse event, transient), the “clinical observation in toxicity study” value is listed as “vomiting was observed”.

The values above are taken from article PMC10339703 (Clinical and Translational Science, 2023).
